Test results published in ChEMBL document CHEMBL3393003, “1,2,3,9b-Tetrahydro-5H-imidazo[2,1-a]isoindol-5-ones as a new class of respiratory syncytial virus (RSV) fusion inhibitors. Part 2: identification of BTA9881 as a preclinical candidate” (Bioorg Med Chem Lett, 2015).

What was measured:
[1] = tested on: Respiratory syncytial virus; test: Antiviral activity against respiratory syncytial virus A2 infected in human Hep2 cells assessed as reduction in virus-induced cytopathic effect after 5 days by MTT assay; format: functional, organism-based; details: A2, HEp-2, 120 h
Outline: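 HEp2 cells (1.0 × 10⁴/well) infected at low moi (RSV A2 at moi 0.01) and added to serial compound dilutions; incubated 5 days at 37 °C, 5% CO₂. CPE read by MTT (1 mg/ml) metabolism after 2 h incubation.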

[2] = tested on: Respiratory syncytial virus; test: Potency shift index, ratio of EC50 for respiratory syncytial virus A2 infected in human Hep2 in presence of 1.5 mg/mL Alpha-1-acid glycoprotein to EC50 for respiratory syncytial virus A2 infected in human Hep2 in absence of Alpha-1-acid glycoprotein; format: functional
[3] = Cytotoxicity against human Hep2 cells assessed as reduction in cell viability after 5 days by MTT assay; format: cell-based, HEp-2
Outline: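 Uninfected HEp2 cells (1.0 × 10⁴/well) exposed to serial compound dilutions for 5 days at 37 °C, 5% CO₂. Viability read by MTT (1 mg/ml) metabolism after 2 h incubation.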

## O=C(c1ccon1)N1CCN2C(=O)c3ccncc3C12c1ccc(Cl)cc1 (racemic)
[1]
  EC50: 180 nM
[2]
  Ratio EC50: 11
[3]
  CC50 at 120 h: > 20000 nM

## O=C(c1ccc(F)cc1)N1CCN2C(=O)c3cc[n+]([O-])cc3[C@]12c1ccc(Cl)cc1
[1]
  EC50: 170 nM

## O=C(c1csc(-c2cccnc2)n1)N1CCN2C(=O)c3ccncc3[C@@]12c1ccc(Cl)cc1
[1]
  EC50: 920 nM

## O=C(c1ccc(F)cc1)N1CCN2C(=O)c3cc[n+]([O-])cc3[C@@]12c1ccc(Cl)cc1
[1]
  EC50: 8600 nM

## O=C(c1ccc(F)nc1)N1CCN2C(=O)c3ccncc3[C@@]12c1ccc(Cl)cc1
[1]
  EC50: 7800 nM

## Cn1cncc1C(=O)N1CCN2C(=O)c3ccncc3C21c1ccc(Cl)cc1 (racemic)
[1]
  EC50: 730 nM
[3]
  CC50 at 120 h: > 20000 nM

## O=C(c1ccc2ccccc2n1)N1CCN2C(=O)c3ccncc3C12c1ccc(Cl)cc1 (racemic)
[1]
  EC50: 8500 nM
[3]
  CC50 at 120 h: > 17000 nM

## Cn1cnc(C(=O)N2CCN3C(=O)c4ccncc4C23c2ccc(Cl)cc2)c1 (racemic)
[1]
  EC50: 750 nM
[3]
  CC50 at 120 h: > 20000 nM

## O=C(NCc1ccc(F)cc1)N1CCN2C(=O)c3ccncc3C12c1ccc(Cl)cc1 (racemic)
[1]
  EC50: 930 nM
[3]
  CC50 at 120 h: > 20000 nM

## O=C(c1cscn1)N1CCN2C(=O)c3ccncc3C12c1ccc(Cl)cc1 (racemic)
[1]
  EC50: 180 nM
[2]
  Ratio EC50: 16
[3]
  CC50 at 120 h: > 18000 nM

## O=C(c1ccccn1)N1CCN2C(=O)c3ccncc3C12c1ccc(Cl)cc1 (racemic)
[1]
  EC50: 770 nM
[3]
  CC50 at 120 h: > 19000 nM

## O=C(c1ccc(F)cc1)N1CCN2C(=O)c3ccncc3[C@@]12c1ccc(Cl)cc1
[1]
  EC50: 14000 nM

## O=C(c1cc2ccccc2o1)N1CCN2C(=O)c3ccncc3C12c1ccc(Cl)cc1 (racemic)
[1]
  EC50: 6400 nM
[3]
  CC50 at 120 h: > 17000 nM

## O=C(c1csc(-c2cccs2)n1)N1CCN2C(=O)c3ccncc3C12c1ccc(Cl)cc1 (racemic)
[1]
  EC50: 27 nM
[2]
  Ratio EC50: 16
[3]
  CC50 at 120 h: > 15000 nM

## O=C(c1csc(-c2cccnc2)n1)N1CCN2C(=O)c3ccncc3[C@]12c1ccc(Cl)cc1
[1]
  EC50: 13 nM

## Cc1oc(-c2ccccc2)cc1C(=O)N1CCN2C(=O)c3ccncc3C21c1ccc(Cl)cc1 (racemic)
[1]
  EC50: 1600 nM
[3]
  CC50 at 120 h: > 15000 nM

## O=C(c1ccsc1)N1CCN2C(=O)c3ccncc3C12c1ccc(Cl)cc1 (racemic)
[1]
  EC50: 170 nM
[2]
  Ratio EC50: 27
[3]
  CC50 at 120 h: > 18000 nM

## O=C(Nc1ccc(F)cc1)N1CCN2C(=O)c3ccncc3C12c1ccc(Cl)cc1 (racemic)
[1]
  EC50: 1000 nM
[3]
  CC50 at 120 h: > 20000 nM

## O=C(c1csc(-c2cccnc2)n1)N1CCN2C(=O)c3ccncc3C12c1ccc(Cl)cc1 (racemic)
[1]
  EC50: 25 nM
[2]
  Ratio EC50: 10
[3]
  CC50 at 120 h: > 15000 nM

## O=C(c1ccoc1)N1CCN2C(=O)c3ccncc3C12c1ccc(Cl)cc1 (racemic)
[1]
  EC50: 96 nM
[2]
  Ratio EC50: 2.4
[3]
  CC50 at 120 h: > 19000 nM

## O=C(NCCc1ccc(F)cc1)N1CCN2C(=O)c3ccncc3C12c1ccc(Cl)cc1 (racemic)
[1]
  EC50: 620 nM
[3]
  CC50 at 120 h: > 20000 nM

## O=C(c1ccc(F)cc1)N1CCN2C(=O)c3ccncc3[C@]12c1ccc(Cl)cc1
[1]
  EC50: 110 nM

## Cn1cccc1C(=O)N1CCN2C(=O)c3ccncc3C21c1ccc(Cl)cc1 (racemic)
[1]
  EC50: 20 nM
[2]
  Ratio EC50: 91
[3]
  CC50 at 120 h: > 20000 nM

## O=C(c1cccnc1)N1CCN2C(=O)c3ccncc3[C@@]12c1ccc(Cl)cc1
[1]
  EC50: > 1200 nM

## O=C(c1ccoc1)N1CCN2C(=O)c3ccncc3[C@@]12c1ccc(Cl)cc1
[1]
  EC50: 670 nM

## Cc1nc(C(=O)N2CCN3C(=O)c4ccncc4C23c2ccc(Cl)cc2)cs1 (racemic)
[1]
  EC50: 73 nM
[2]
  Ratio EC50: 5.7
[3]
  CC50 at 120 h: > 18000 nM

## O=C(c1cccc(Cl)n1)N1CCN2C(=O)c3ccncc3C12c1ccc(Cl)cc1 (racemic)
[1]
  EC50: 110 nM
[2]
  Ratio EC50: 27
[3]
  CC50 at 120 h: > 17000 nM

## O=C(c1ccno1)N1CCN2C(=O)c3ccncc3C12c1ccc(Cl)cc1 (racemic)
[1]
  EC50: 370 nM
[3]
  CC50 at 120 h: > 19000 nM

## O=C(c1csc(-c2ccncc2)n1)N1CCN2C(=O)c3ccncc3C12c1ccc(Cl)cc1 (racemic)
[1]
  EC50: 2300 nM
[3]
  CC50 at 120 h: > 15000 nM
